Test results: ChEMBL document CHEMBL3526089, “Selective mechanism-based inactivation of CYP3A4 by CYP3cide (PF-04981517) and its utility as an in vitro tool for delineating the relative roles of CYP3A4 versus CYP3A5 in the metabolism of drugs” (Drug Metab Dispos, 2012)

Experiments:
Assay type in all cases: ADME
[1] = target: T1, Cytochrome P450 3A4 (Homo sapiens, UniProt P08684); assay: Reversible inhibition of testosterone 6beta-hydroxylase activity of human recombinant CYP3A4 in presence of human P450 oxidoreductase and b5
Outline: (§1)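 IC50 was measured with baculovirus-expressed CYP3A4 plus POR and cytochrome b5 (P450:reductase:b5 1:5:7), with substrate at its experimentally derived KM, in duplicate. Enzyme was 0.010 mg/ml for midazolam 1'-hydroxylation and 0.020 mg/ml for testosterone 6β-hydroxylation.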

[2] = target: T1, Cytochrome P450 3A4; assay: Reversible inhibition of midazolam 1'-hydroxylase activity of human recombinant CYP3A4 harboring human P450 oxidoreductase and b5; outline: as §1
[3] = target: CYP3A5 (Homo sapiens, UniProt P20815); assay: Time dependent inhibition of midazolam 1'-hydroxylase activity of human recombinant CYP3A5 harboring human P450 oxidoreductase and b5 assessed as decrease in enzyme activity at 2 uM preincubated for 30 mins by IC25-shift assay; conditions: recombinant CYP3A5 with human P450 oxidoreductase and b5, probe midazolam (1'-hydroxylation)
Outline: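 IC25-shift assay. Pooled HLMs or recombinant CYP3A4/3A5/3A7 were preincubated 30 min at 37°C with CYP3cide, with or without NADPH (1.3 mM) (N=2). Mixture diluted 10-fold into probe substrate (~KM) at 37°C. Metabolites analysed by LC/MS/MS. Readout: % decrease in activity vs control.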

[4] = target: Cytochrome P450 3A5 (Homo sapiens, UniProt P20815); assay: Reversible inhibition of testosterone 6beta-hydroxylase activity of human recombinant CYP3A5 in presence of human P450 oxidoreductase and b5
Outline: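 Recombinant CYP3A5 expressed in baculovirus, with P450 oxidoreductase and cytochrome b5 (P450:POR:b5 1:13:7). Enzyme at 0.010 mg/ml for midazolam 1'-hydroxylase and 0.020 mg/ml for testosterone 6β-hydroxylase. Each substrate at its experimentally derived KM. IC50 determined in duplicate.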

T1 sequence (P08684 whole entry): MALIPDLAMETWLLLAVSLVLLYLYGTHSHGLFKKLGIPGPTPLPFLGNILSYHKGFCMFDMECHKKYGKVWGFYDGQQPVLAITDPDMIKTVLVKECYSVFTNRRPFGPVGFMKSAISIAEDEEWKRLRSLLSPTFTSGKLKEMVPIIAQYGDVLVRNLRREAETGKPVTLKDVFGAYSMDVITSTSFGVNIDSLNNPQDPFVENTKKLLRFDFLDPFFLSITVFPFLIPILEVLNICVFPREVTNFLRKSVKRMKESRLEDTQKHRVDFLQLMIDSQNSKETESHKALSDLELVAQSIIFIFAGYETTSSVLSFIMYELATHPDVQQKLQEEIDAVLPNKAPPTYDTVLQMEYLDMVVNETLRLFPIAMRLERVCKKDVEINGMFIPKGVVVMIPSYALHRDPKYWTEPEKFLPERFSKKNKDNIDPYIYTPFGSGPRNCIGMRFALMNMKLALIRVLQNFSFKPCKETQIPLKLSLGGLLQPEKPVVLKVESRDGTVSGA
Sequence of Cytochrome P450 3A5 (P20815 whole entry): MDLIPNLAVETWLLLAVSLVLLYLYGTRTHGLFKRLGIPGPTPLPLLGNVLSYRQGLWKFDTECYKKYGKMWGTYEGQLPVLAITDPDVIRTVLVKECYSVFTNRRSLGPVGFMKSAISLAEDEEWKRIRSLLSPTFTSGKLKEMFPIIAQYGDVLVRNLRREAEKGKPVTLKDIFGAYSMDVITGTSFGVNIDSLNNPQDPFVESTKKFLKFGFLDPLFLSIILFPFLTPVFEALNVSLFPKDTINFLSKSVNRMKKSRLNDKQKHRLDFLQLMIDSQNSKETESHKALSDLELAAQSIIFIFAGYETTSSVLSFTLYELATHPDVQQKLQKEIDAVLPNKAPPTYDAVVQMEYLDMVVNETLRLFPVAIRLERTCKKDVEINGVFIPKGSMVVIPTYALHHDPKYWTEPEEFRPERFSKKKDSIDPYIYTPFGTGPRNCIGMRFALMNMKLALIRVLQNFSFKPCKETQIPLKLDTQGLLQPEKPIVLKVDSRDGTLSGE
Sequence of CYP3A5 (P20815 whole entry): as above

IC50 [1]: 690 nM
IC50 [2]: 30 nM
inhibition at 30 min, 2 µM [3]: 61%
IC50 [4]: 71000 nM
Compound: Cc1ccc(-c2c(-c3nn(C)c4ncnc(N5CC[C@H](N6CCCCC6)C5)c34)cnn2C)cc1
